This is an account of results in ChEMBL document CHEMBL3232926, “Design, synthesis and biological evaluation of novel aminomethyl-piperidones based DPP-IV inhibitors” (Bioorg Med Chem Lett, 2014).

Activity calls are given as the source filed them. No cut-off for these calls is given here.

Data set [1] in a line: Oral bioavailability in C57BL/6J mouse at 3 mg/kg. The data set is classed as ADME, organism-based. To be noted: in vivo. The procedure, abridged: (§1)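 Single 3 mg/kg oral or iv dose to overnight-fasted male C57BL/6J mice (n = 6). Serial EDTA blood sampling at pre-dose and 0.15–48 h post-dose. Plasma separated at 4 °C, stored at -70 °C and analysed by LC–MS/MS on a C18 column. %F derived against iv AUC. Values are mean SD.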

A short description of data set [2]: AUC in C57BL/6J mouse at 3 mg/kg, iv. Also noted: dose 3 mg/kg, route intravenous. The conditions noted are these: plasma. The data set is classed as ADME, organism-based. The procedure, abridged:
as §1

In data set [3] the target is Cytochrome P450 2C9 (Homo sapiens, UniProt P11712). The data set can be described thus: Inhibition of human CYP2C9 expressed in Escherichia coli using diclofenac as substrate up to 100 uM preincubated for 5 mins followed by NADPH addition measured after 20 mins by HPLC analysis. The data set is classed as ADME.
Data set [4] in a line: Cmax in C57BL/6J mouse at 3 mg/kg, po. It is filed as ADME, organism-based. Also noted: dose 3 mg/kg, route oral. To be noted: in vivo. Put shortly: as §1
Data set [5] relates to Mus musculus. The experiment in a line: Antidiabetic activity in fed db/db hyperglycemic mouse model assessed as decrease in serum glucose AUC at 3 mg/kg, po measured up to 24 hrs by DPEC-GOD/POD method relative to vehicle-treated control. Set-up: scale not given: the % may be the effect or the level left. The data set is classed as functional. The procedure, abridged:
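Fed male-unspecified db/db mice dosed orally at 3 mg/kg, with blood taken at time points up to 24 h. Serum glucose measured promptly by the GOD/POD method on duplicate samples. Glucose AUC compared with vehicle control by two-way ANOVA with Bonferroni post test. Values are mean SEM.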

Data set [6] addresses T1, Cytochrome P450 1A2 (Homo sapiens, UniProt P05177).
T1 sequence (P05177 whole entry): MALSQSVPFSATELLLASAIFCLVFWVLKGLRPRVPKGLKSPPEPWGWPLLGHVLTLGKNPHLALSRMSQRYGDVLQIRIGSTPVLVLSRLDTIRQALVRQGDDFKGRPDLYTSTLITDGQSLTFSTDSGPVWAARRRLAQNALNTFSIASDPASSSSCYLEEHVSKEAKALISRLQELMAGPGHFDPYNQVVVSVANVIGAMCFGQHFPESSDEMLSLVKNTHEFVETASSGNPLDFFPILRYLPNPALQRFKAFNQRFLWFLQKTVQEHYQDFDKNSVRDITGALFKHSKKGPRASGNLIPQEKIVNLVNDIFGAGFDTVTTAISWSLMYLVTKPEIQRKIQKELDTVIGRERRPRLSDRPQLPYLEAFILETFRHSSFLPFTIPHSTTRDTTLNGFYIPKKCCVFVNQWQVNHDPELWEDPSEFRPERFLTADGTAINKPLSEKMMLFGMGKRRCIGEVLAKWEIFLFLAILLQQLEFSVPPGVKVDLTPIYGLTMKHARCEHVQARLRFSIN
The data set can be described thus: Inhibition of human CYP1A2 expressed in Escherichia coli using ethoxyresorufin as substrate up to 100 uM preincubated for 5 mins followed by NADPH addition measured after 20 mins by HPLC analysis. The data set is classed as ADME.

A short description of data set [7]: AUC (0 to infinity) in C57BL/6J mouse at 3 mg/kg, po. To be noted: plasma. The data set is classed as ADME, organism-based. Set-up: time infinity, dose 3 mg/kg, route oral. Put shortly:
as §1

In data set [8] the target is T2, Cytochrome P450 2C8 (Homo sapiens, UniProt P10632).
T2 sequence (P10632 whole entry): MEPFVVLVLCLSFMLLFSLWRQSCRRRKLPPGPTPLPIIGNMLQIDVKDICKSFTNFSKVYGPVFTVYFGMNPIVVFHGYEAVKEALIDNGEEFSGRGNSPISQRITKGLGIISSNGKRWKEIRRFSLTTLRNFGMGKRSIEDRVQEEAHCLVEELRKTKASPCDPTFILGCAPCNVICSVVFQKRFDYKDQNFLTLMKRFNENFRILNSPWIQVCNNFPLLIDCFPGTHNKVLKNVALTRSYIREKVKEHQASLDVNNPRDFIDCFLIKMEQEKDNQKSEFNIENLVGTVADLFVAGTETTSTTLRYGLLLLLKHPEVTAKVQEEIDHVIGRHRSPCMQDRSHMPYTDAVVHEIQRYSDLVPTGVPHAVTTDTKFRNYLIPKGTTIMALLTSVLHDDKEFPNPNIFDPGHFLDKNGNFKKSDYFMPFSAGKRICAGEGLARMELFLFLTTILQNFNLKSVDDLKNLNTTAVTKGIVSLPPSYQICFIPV
The experiment in a line: Inhibition of human CYP2C8 expressed in Escherichia coli using paclitaxel as substrate up to 100 uM preincubated for 5 mins followed by NADPH addition measured after 20 mins by HPLC analysis. It is filed as ADME.

Data set [9] is described as follows: Tmax in C57BL/6J mouse at 3 mg/kg, po. To be noted: in vivo. It is filed as ADME, organism-based. Set-up: dose 3 mg/kg, route oral. Put shortly:
as §1

Data set [10] has as its system Mus musculus. The experiment in a line: Antidiabetic activity in overnight fasted C57BL/6J mouse assessed as decrease in serum glucose AUC at 3 mg/kg, po administered 0.5 hrs prior to glucose challenge measured up to 240 mins by DPEC-GOD/POD method relative to vehicle-treated control. It is filed as functional. Also noted: scale not given: the % may be the effect or the level left. Put shortly:
(§2)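 Male C57BL/6J mice fasted overnight with water ad libitum. Dosed orally at 3 mg/kg 0.5 h before the oral glucose load. Serum glucose read by the GOD/POD method at 15–240 min on duplicate samples, then 0–240 min AUC taken. Two-way ANOVA with Bonferroni post test against vehicle. Values are mean SEM.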

For data set [11], the target named is Cytochrome P450 3A4 (Homo sapiens, UniProt P08684). The data set can be described thus: Inhibition of human CYP3A4 expressed in Escherichia coli using midazolam as substrate up to 100 uM preincubated for 5 mins followed by NADPH addition measured after 20 mins by HPLC analysis. The data set is classed as ADME.
Data set [12] in a line: Half life in C57BL/6J mouse at 3 mg/kg, po. The conditions noted are these: in vivo. It is filed as ADME, organism-based. Also noted: dose 3 mg/kg, route oral. Put shortly: as §1
Data set [13] addresses Cytochrome P450 2D6 (Homo sapiens, UniProt P10635). The experiment in a line: Inhibition of human CYP2D6 expressed in Escherichia coli using bufuralol as substrate up to 100 uM preincubated for 5 mins followed by NADPH addition measured after 20 mins by HPLC analysis. It is filed as ADME.
The nature of data set [14]: Elimination rate constant in C57BL/6J mouse at 3 mg/kg, po. The data set is classed as ADME, organism-based. Also noted: dose 3 mg/kg, route oral. The conditions noted are these: in vivo. The procedure, abridged: as §1
Data set [15] relates to Mus musculus. The data set can be described thus: Antidiabetic activity in fed db/db hyperglycemic mouse model assessed as decrease in serum glucose AUC at 3 mg/kg, po measured up to 2 hrs by DPEC-GOD/POD method relative to vehicle-treated control. Also noted: scale not given: the % may be the effect or the level left. The data set is classed as functional.
Data set [16] concerns the target Cytochrome P450 2C19 (Homo sapiens, UniProt P33261). The data set can be described thus: Inhibition of human CYP2C19 expressed in Escherichia coli using S-mephenytoin as substrate up to 100 uM preincubated for 5 mins followed by NADPH addition measured after 20 mins by HPLC analysis. The data set is classed as ADME.
Data set [17] deals with Mus musculus. The data set can be described thus: Antidiabetic activity in overnight fasted C57BL/6J mouse assessed as decrease in serum glucose level at 3 mg/kg, po administered 0.5 hrs prior to glucose challenge measured at 30 to 60 mins by DPEC-GOD/POD method. Also noted: dose 3 mg/kg. It is filed as functional, organism-based. Put shortly: as §2

Chain of Cytochrome P450 2D6 (P10635 whole entry): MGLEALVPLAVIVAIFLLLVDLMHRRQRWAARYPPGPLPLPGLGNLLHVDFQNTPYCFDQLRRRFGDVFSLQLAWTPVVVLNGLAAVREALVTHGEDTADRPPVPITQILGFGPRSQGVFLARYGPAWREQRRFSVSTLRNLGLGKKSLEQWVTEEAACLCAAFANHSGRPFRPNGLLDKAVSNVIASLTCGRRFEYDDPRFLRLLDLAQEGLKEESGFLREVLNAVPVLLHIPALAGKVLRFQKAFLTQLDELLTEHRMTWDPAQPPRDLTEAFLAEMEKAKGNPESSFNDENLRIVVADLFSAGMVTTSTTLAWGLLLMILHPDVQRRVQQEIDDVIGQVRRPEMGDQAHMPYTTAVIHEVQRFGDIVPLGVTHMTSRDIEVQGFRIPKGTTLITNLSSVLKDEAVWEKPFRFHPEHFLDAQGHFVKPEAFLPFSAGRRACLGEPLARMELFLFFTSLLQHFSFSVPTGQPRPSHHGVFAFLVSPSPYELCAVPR
Chain of Cytochrome P450 2C9 (P11712 whole entry): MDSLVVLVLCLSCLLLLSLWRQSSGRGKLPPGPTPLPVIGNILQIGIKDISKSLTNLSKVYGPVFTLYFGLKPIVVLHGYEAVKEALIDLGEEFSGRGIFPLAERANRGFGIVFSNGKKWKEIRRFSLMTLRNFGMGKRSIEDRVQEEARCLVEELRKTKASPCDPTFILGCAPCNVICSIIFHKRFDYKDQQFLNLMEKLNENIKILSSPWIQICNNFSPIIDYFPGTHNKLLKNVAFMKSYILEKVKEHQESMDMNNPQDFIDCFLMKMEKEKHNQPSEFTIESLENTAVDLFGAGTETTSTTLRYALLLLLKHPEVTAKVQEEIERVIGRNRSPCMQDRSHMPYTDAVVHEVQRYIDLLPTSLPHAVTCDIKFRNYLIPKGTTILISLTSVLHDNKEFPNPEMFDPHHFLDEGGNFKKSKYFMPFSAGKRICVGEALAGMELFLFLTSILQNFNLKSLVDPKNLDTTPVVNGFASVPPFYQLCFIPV
Chain of Cytochrome P450 2C19 (P33261 whole entry): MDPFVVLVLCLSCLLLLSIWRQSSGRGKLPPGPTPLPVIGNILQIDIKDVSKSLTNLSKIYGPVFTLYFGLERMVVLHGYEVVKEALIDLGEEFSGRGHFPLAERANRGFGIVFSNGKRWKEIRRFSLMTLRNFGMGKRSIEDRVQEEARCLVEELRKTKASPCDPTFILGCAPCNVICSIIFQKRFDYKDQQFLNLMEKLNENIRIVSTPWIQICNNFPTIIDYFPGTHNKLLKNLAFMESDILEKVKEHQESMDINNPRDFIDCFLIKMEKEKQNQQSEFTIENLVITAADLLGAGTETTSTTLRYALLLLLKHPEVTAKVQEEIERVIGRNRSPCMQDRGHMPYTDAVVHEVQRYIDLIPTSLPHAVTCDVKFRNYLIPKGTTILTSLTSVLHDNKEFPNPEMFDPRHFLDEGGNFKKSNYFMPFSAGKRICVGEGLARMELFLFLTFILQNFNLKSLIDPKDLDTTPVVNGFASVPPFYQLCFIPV
Chain of Cytochrome P450 3A4 (P08684 whole entry): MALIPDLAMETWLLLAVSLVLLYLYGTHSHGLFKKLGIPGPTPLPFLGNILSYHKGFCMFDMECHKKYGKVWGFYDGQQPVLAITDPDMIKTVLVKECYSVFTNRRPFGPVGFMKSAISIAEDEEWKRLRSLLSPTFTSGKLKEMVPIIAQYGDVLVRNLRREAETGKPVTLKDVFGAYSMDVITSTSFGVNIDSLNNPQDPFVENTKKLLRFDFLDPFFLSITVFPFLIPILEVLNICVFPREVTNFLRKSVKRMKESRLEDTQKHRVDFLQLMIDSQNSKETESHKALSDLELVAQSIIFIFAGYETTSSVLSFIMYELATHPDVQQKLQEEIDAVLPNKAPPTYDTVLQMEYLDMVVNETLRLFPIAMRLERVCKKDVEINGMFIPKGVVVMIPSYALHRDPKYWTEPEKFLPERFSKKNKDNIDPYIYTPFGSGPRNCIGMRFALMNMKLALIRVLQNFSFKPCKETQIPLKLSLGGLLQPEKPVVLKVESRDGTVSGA

As a reminder, the bioavailability is dose-corrected exposure relative to a reference, in per cent. By AUC is commonly meant concentration integrated over time. One may read the Cmax as the maximum level reached in the sampled fluid or tissue. One may read the AUC(0-inf) as the area under the concentration-time curve extrapolated to infinity. The term Tmax denotes the time at which the peak concentration occurs. A word on the half-life: it is the time in which the quantity being followed falls by half. Consider `NC[C@H]1CN(CCc2ccc3c(c2)OCO3)C(=O)C[C@@H]1c1cc(F)ccc1F`, for which the bioavailability in [1] was found to be 79.5%. In data set [2], this compound registered an AUC of 1270 ng·h/mL. Further, the “inhibition (INH)” value in data set [3], in data set [6], in [8], in data set [11], in data set [13] and in data set [16] was “Not Active” in each case. The Cmax in data set [4] is 420 ng/mL. The Activity in data set [5] came to 20.62%; in [10], 38.9%; in [15] it was 38.29%. This compound showed an AUC(0-inf) in [7] of 1010 ng·h/mL. The Tmax in [9] is 16.8 min. The half-life in [12] was 539 min. The compound also gave a k el in data set [14] of 3.33e-05 s⁻¹.

`N[C@@H](CC(=O)N1CCn2c(nnc2C(F)(F)F)C1)Cc1cc(F)c(F)cc1F` [SITAGLIPTIN] displayed a bioavailability in [1] of 75.7%. In [2], this compound gave an AUC of 740 ng·h/mL. In addition, the Cmax in data set [4] came to 310 ng/mL. Further, the Activity in data set [5] is given as 1.48%; in data set [10] it was 17.9%; in [15], 20.8%. Also, the AUC(0-inf) in data set [7] amounted to 560 ng·h/mL. Also, in [9], the Tmax is 13.2 min. This compound gave a half-life in data set [12] of 93.6 min. Besides, in data set [14], the k el was 0.000233 s⁻¹. Besides, the result in [17] was Active.
